In PubChem BioAssay AID821 (SRMLSC, 2007) one finds EC50 and viability data, which are given here for 93 compounds.

Calls of active or inactive are those of the source.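 Rule for the calls: active = compounds whose fitted half-maximal concentration for reducing fibroblast viability is 100 µM or lower; inactive = the rest.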

In one test the test system is LL 47 lung fibroblast viability, ATP luminescence. Nature of the test: inhibition of LL 47 lung fibroblast growth, concentration-response curve, selectivity screen for endothelial cell growth inhibitor project, cellular system, ATP luminescence readout (AID 821).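 For viability: 100% = median of untreated cell-only wells and 0% = no luminescence.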
Conditions: not given
An outline of the steps: (§1)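 Test system: human lung fibroblasts, LL 47 line / Amount: 1,150 cells/well / Schedule: 72 h compound treatment at 37 °C after overnight attachment / Technique: CellTiter-Glo luminescence readout of viable cells / Measure: percent viability relative to untreated wells, EC50 via 4-parameter fit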
`CCN(CC)CCn1c2ccccc2c2cnc(N)c(C#N)c21`: the concentration for a half-maximal effect (EC50) was 9.65 µM.

In the case of `COC(=O)/C=C1\C(=O)N(c2nc3ccccc3s2)C(=S)N1c1ccc(F)cc1`, the EC50 is 17.8 µM.

As to `O=S1(=O)C=C(Sc2nnc(-c3ccccc3)o2)c2ccccc21`, the EC50 is 1.71 µM.

Turning to `CCc1[nH]nc2c1C(c1ccc(Br)s1)C(C#N)=C(N)O2` (stereo not drawn), the EC50 was 13.6 µM.

`COc1ccc(CN=C(C)c2c(C(F)(F)F)[nH]n(-c3nc4ccccc4s3)c2=O)cc1`: the EC50 is 18 µM.

In the case of `O=C(Nc1ccc(N2CCOCC2)cc1)Nc1ccc2nc(-c3ccco3)c(-c3ccco3)nc2c1`, the concentration for a half-maximal effect (EC50) is 2.18 µM.

Regarding `CCCCN(C)S(=O)(=O)c1ccc(C(=O)Nc2nnc(-c3cccs3)o2)cc1`, the EC50 is 11.5 µM.

For `Cc1ccccc1CS(=O)(=O)c1nnc([C@H](CC(C)C)NC(=O)OC(C)(C)C)o1`, the EC50 is 14.9 µM.

For the compound `Cc1cccc(N2CCN(C(=O)Cn3sc4nc(C)cc(C)c4c3=O)CC2C)c1` (stereo not drawn), the concentration for a half-maximal effect (EC50) is 9.93 µM.

Regarding `O=C1Nc2ccccc2/C1=C/C(=O)c1cccs1`, the EC50 was 6.78 µM.

Regarding `Cc1cc2c(N=O)c(NO)ccc2[nH]1`, the concentration for a half-maximal effect (EC50) was 2.93 µM.

On to `Cc1cc(NC(c2cccnc2)c2ccc3cccnc3c2O)no1` (stereo not drawn), for which the half-maximal effective concentration (EC50) is 2.93 µM.

Turning to `COC(=O)CS(=O)(=O)c1nnc([C@H](Cc2ccccc2)NC(=O)OC(C)(C)C)o1`, the EC50 was 7.97 µM.

Take `O=c1[nH]c2ccccc2n1C1CCN(CCCC(c2ccc(F)cc2)c2ccc(F)cc2)CC1`: the half-maximal effective concentration (EC50) is 13.6 µM.

For `N#CC(c1ccccc1)c1ccc2c(C(F)(F)F)cc(C(F)(F)F)nc2n1` (stereo not drawn), the half-maximal effective concentration (EC50) was 18 µM.

Regarding `C#CCn1c(=NC(=O)c2ccc(Br)s2)sc2cccc(OC)c21`, the EC50 is 20.1 µM.

For `CN(CCO)c1cc(Sc2nc3ccccc3s2)c2nonc2c1[N+](=O)[O-]`, the 50% effective concentration (EC50) is 18.6 µM.

For the compound `COc1ccc(OC)c(CCNC(=O)Cn2sc3nc(C)cc(C)c3c2=O)c1`, the EC50 was 11.7 µM.

On to `CCC(C)(C)n1nnnc1C(c1cc2cc(C)cc(C)c2[nH]c1=O)N1CCN(Cc2ccc3c(c2)OCO3)CC1` (stereo not drawn), for which the half-maximal effective concentration (EC50) was 9.88 µM.

With `COc1ccc2nc(Nc3nc(CSc4nnnn4-c4ccccc4)cc(=O)[nH]3)nc(C)c2c1`, the EC50 was 13.8 µM.

`COc1ccc2oc(=O)c(-c3nnc(NCc4ccco4)s3)cc2c1`: the EC50 was 8 µM.

Consider `COc1ccccc1-c1nnc2n1N=C(c1ccc(O)c(O)c1)CS2`, for which the half-maximal effective concentration (EC50) was 2.68 µM.

On to `Cc1cc(C)n(-c2nc3ccccc3c(=O)n2OCC(=O)OCc2ccccc2)n1`, for which the EC50 was 4 µM.

With `Oc1ccccc1/C=N/Nc1nccnc1Cl`, the 50% effective concentration (EC50) is 2.08 µM.

In the case of `CC(C)=CCC/C(C)=C/CCC(C)NCCN1CCNCC1` (stereo not drawn), the concentration giving a half-maximal response (EC50) was 10.4 µM.

Consider `Cc1nc(S(=O)(=O)N(C)c2ccccc2)c(C#N)c(C)c1Cl`, for which the EC50 is 18.7 µM.

Consider `Cc1ccccc1CS(=O)(=O)c1nnc([C@H](Cc2ccccc2)NC(=O)OC(C)(C)C)o1`, for which the EC50 was 13.1 µM.

With `CC1=CC(C)(C)Nc2ccc(OC(=O)CN3C(=O)C4CCCCC4C3=O)cc21` (stereo not drawn), the EC50 was 12.4 µM.

On to `CC1CC(C)CN(S(=O)(=O)c2ccc(C(=O)NCCCn3ccnc3)cc2)C1` (stereo not drawn), for which the EC50 was 1.77 µM.

In the case of `O=C(CCS(=O)(=O)c1ccccc1)Nc1nc2c(s1)CCCC2`, the EC50 is 14.3 µM.

For `O=C(Cc1sc(-c2ccccc2Cl)nc1-c1ccccc1)Nc1ccc(F)cc1`, the EC50 is 19.4 µM.

On to `CC1(C)Cc2c(c(N3CCOCC3)nc3snc(N)c23)CO1`, for which the EC50 is 10.9 µM.

Consider `COc1ccc2c(c1)c1nc3ccccc3nc1n2CC(=O)OC(C)C`, for which the half-maximal effective concentration (EC50) is 15.5 µM.

With `COc1cc(C(C[N+](=O)[O-])c2c(-c3ccccc3)cc3ccccn23)cc(OC)c1OC` (stereo not drawn), the EC50 was 18.7 µM.

For `CCOC(=O)C1=C(N)n2c(s/c(=C/c3ccco3)c2=O)=C(C(=O)OC)C1c1ccco1` (stereo not drawn), the EC50 was 9.27 µM.

`O=c1[nH]c(Nc2nc3ccccc3o2)nc2c1CCCC2`: the EC50 is 4.52 µM.

On to `O=C(Oc1cccc2cccnc12)c1cccs1`, for which the EC50 was 4.21 µM.

For the compound `Cc1cc(C)c2ccc(N)nc2c1O`, the EC50 was 2.82 µM.

Consider `O=C(Oc1ccccc1-c1nnco1)c1ccc(Cl)cc1`, for which the EC50 is 5.03 µM.

Consider `Cc1ccc(C(=O)c2c(C)oc3c2C(=O)C(=O)c2ccccc2-3)cc1`, for which the concentration for a half-maximal effect (EC50) is 3.46 µM.

Take `CSc1nncc(=O)[nH]1`: the 50% effective concentration (EC50) is 13.1 µM.

With `CC(=O)Nc1ccc(NC2=Nc3ccccc3N3C2=Nc2c(c(C)nn2-c2ccccc2)C3c2ccccc2)cc1` (stereo not drawn), the EC50 was 12.2 µM.

In the case of `CCOC(=O)c1sc(SCC(=O)Nc2ccc(N(C)C)cc2)nc1N`, the 50% effective concentration (EC50) was 11.8 µM.

Consider `COc1cccc(C(=O)c2sc(NC(C)C)nc2N)c1`, for which the concentration giving a half-maximal response (EC50) is 16.1 µM.

Consider `O=C(C#Cc1cccc([N+](=O)[O-])c1)c1ccccc1`, for which the EC50 is 18.5 µM.

For `c1ccc(-c2nc3nonc3nc2-c2ccccc2)cc1`, the 50% effective concentration (EC50) was 15.2 µM.

For the compound `COC(=O)c1ccc2c(=O)n(Cc3ccco3)c(SCC(=O)Nc3ccc(C)c(Cl)c3)nc2c1`, the EC50 is 4.07 µM.

Regarding `CCOC(=O)c1cnc(-n2nc(C)cc2C)nc1Nc1ccc(N(C)C)cc1`, the EC50 is 14.6 µM.

On to `CC1(C)Cc2ccccc2C(NNC(=O)c2ccccn2)=N1`, for which the EC50 was 11.5 µM.

Regarding `O=C1CC(Sc2nnc(-c3ccccc3O)o2)C(=O)N1c1ccccc1` (stereo not drawn), the EC50 was 20.8 µM.

For the compound `CC(C)CNC(=O)c1coc(=O)c(Br)c1`, the EC50 is 20.5 µM.

Turning to `COc1ccc(-c2nnc(Nc3nc4c(OC)cccc4s3)o2)cc1`, the EC50 is > 10 µM (inactive).

As for `CC1(C)CC(=O)C2=C(C1)Oc1nc3ccccc3cc1C2C(C#N)C#N` (stereo not drawn), the 50% effective concentration (EC50) was 14.5 µM.

For the compound `COC(=O)CCS(=O)(=O)c1nc(-c2ccccc2)cc(C(F)(F)F)n1`, the concentration giving a half-maximal response (EC50) was 14.4 µM.

As for `CCC(=O)N1c2ccc(S(=O)(=O)CCC(=O)N3CCn4c3nc3ccccc34)cc2CC1C` (stereo not drawn), the EC50 was 9.63 µM.

On to `Oc1c(C(Nc2ccccn2)c2ccccn2)ccc2cccnc12` (stereo not drawn), for which the EC50 is 5.55 µM.

`COc1ccc(C2=Nn3c(nnc3C3CCCCC3)SC2)cc1OC`: the concentration for a half-maximal effect (EC50) was 14.1 µM.

Take `CN=C1c2cc3cc(OC)ccc3n2CCN1Cc1ccccc1`: the EC50 is 18.1 µM.

In the case of `COc1ccc(C2Oc3ccccc3C3=C2C(c2cccs2)n2ncnc2N3)cc1` (stereo not drawn), the EC50 was 19.2 µM.

On to `COc1ccc(C(=O)C(CN2CCOCC2)c2ccccc2)cc1` (stereo not drawn), for which the EC50 is 4.7 µM.

For the compound `N#CCC(=O)Nc1ncn(Cc2ccccc2Cl)n1`, the EC50 is 19.7 µM.

Take `CC(C)COC(=O)c1ccc2c(c1O)C(=O)c1ccccc1C2=O`: the EC50 was 17.9 µM.

With `CC(C)(C)c1nn(-c2ccccc2)c2[nH]c(=O)c(CNCc3ccc4c(c3)OCO4)cc12`, the EC50 was 20.6 µM.

On to `Cc1ccc(S(=O)(=O)N2CCCN(S(=O)(=O)c3ccc(C(F)(F)F)cc3)CC2)cc1`, for which the EC50 is 16.1 µM.

For the compound `CCOC(=O)CSc1cccc2cccnc12`, the EC50 is 12.6 µM.

For `CC(Nc1nc(N2CCCC2)nc2ccccc12)c1ccccc1` (stereo not drawn), the half-maximal effective concentration (EC50) was 11.7 µM.

For `CCC(=O)OCCNc1cc(Sc2nc3ccccc3s2)c2nonc2c1[N+](=O)[O-]`, the EC50 is 6.76 µM.

As to `O=C(Nc1nccs1)c1c(O)c2cccc3c2n(c1=O)CCC3`, the EC50 is 15.2 µM.

System in another test: not listed separately
The test is described as above. Conditions: LL 47 lung fibroblast viability, ATP luminescence; at 20 µM (top of the series). In short, it runs like this:
as §1
`CCOC(=O)CNC(=O)C(=O)c1c(O)[nH]c2ccccc12`: the viability was 96.6% (inactive).

With `CCCc1c(C)c2cc(C)ccc2[nH]c1=O`, the viability was 110% (inactive).

As to `Cc1cccc(-c2nnc(NC(=O)c3ccc(Cl)cc3)o2)c1`, the viability was 87.4% (inactive).

Take `Cc1ccc(N=Nc2c(C)[nH][nH]c2=O)c(C)c1`: the viability was 97.6% (inactive).

Consider `Oc1ccccc1NCC(O)Cn1ccc2ccccc21` (stereo not drawn), for which the viability was 98.6% (inactive).

For the compound `N=C1C(c2nc(-c3ccc(Cl)cc3)cs2)=C(O)CN1CCCN1CCOCC1`, the viability is 118% (inactive).

Regarding `COCCCNC(=O)c1ccc2c(=O)n(Cc3ccc4c(c3)OCO4)c(=S)[nH]c2c1`, the viability was 106% (inactive).

For the compound `CCOC(=O)c1ccc(NC(=O)CCc2nc(-c3cccc(C)c3)no2)cc1`, the viability was 107% (inactive).

Regarding `Brc1ccc(-c2csc(NNC3=NCCCCC3)n2)cc1`, the viability is 90.2% (inactive).

With `O=C(CCSc1ccc(Cl)cc1)N1CCN(c2ncccn2)CC1`, the viability is 96.4% (inactive).

`O=C(CN1CCN(S(=O)(=O)c2ccc(F)cc2)CC1)Nc1ccc2c(c1)OCO2`: the viability was 104% (inactive).

As to `CCOc1cc(N2CCOCC2)c(OCC)cc1NC(=O)COc1ncnc2ccc(Br)cc12`, the viability is 100% (inactive).

Turning to `COc1cccc(-c2nnc(Nc3nc4c(F)cccc4s3)o2)c1`, the viability was 84.7% (inactive).

In the case of `Cc1sc2nc(SCC(=O)NCc3ccco3)n(Cc3ccccc3)c(=O)c2c1C`, the viability was 98.4% (inactive).

In the case of `O=C1C2C3C=CC(CO)(O3)C2C(=O)N1c1ccccc1-c1ccccc1` (stereo not drawn), the viability is 91.7% (inactive).

With `COc1ccc(Cl)cc1C(=O)n1nc(C)cc1C`, the viability is 101% (inactive).

For the compound `N#Cc1nc(COc2ccc(-c3ccccc3)cc2)oc1NCCCN1CCOCC1`, the viability is 91.9% (inactive).

`CCc1ccc(-c2nc(CN3CCC(C(=O)NCc4ccc(F)cc4)CC3)c(C)o2)cc1`: the viability was 103% (inactive).

For `Cc1cc(NC(=O)c2cccc(S(=O)(=O)N3CC(c4ccccc4)CC3=O)c2)no1` (stereo not drawn), the viability is 98.4% (inactive).

Turning to `Cn1c(-c2ccc3ccccc3n2)nc2cnccc21`, the viability is 93.4% (inactive).

`Cc1ccccc1-c1nc(CN2CCC(C(=O)NCCC3=CCCCC3)CC2)c(C)o1`: the viability was 87.6% (inactive).

For the compound `COc1ccc(N/N=C2/CCCCC2=O)cc1`, the viability was 123% (inactive).

As to `CCOc1ccc2nc(NC(=O)CSc3nc4c(c(=O)n(C)c(=O)n4C)n3C(C)C)sc2c1`, the viability is 102% (inactive).

As for `COc1ccccc1-c1cc(C(=O)Nc2cc(C)n(Cc3ccc(Cl)cc3)n2)no1`, the viability was 86% (inactive).

With `Nc1nc2ccccc2n1/N=C/c1ccc(-c2ccccc2)o1`, the viability is 111% (inactive).

Broadly, the EC50 is the midpoint of the concentration-response curve. Usually viability stands for a read-out of living cells in per cent, often relative to untreated cells.
